# Bioassay records from PubChem BioAssay.
# Kir21 inh – inhibitors of mouse Kir2.1 inward-rectifier potassium channel; B-score at 10 µM; 0.85% of 310,000 active; HEK293-Kir2.1, FluxOR thallium flux fluorescence; hits give low values;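 active means fluorescence ratio B-score at or below minus 3 SD of library scores, with starting-brightness B-score within 2 SD, cut at about -4.2 in these data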;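 further: channel flux triggered by added potassium and thallium sulfate stimulus; B-score of peak minus minimum fluorescence over baseline after thallium stimulus; more negative B-score means stronger Kir2.1 block with less thallium influx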
# KCNK9 inh-1 – KCNK9 potassium channel inhibitors, primary screen, HEK293 cells, thallium flux; B-score at 10 µM; 1.2% of 310,000 active; AID 488922, 2010; FluxOR thallium flux fluorescence; hits give low values;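 active means ratio B-score over 3 SD below the library mean, with starting fluorescence within 5 SD of its mean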;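 further: negative B-score means less thallium flux so channel inhibition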
# Target sequence (Q9NPC2 whole entry, looked up): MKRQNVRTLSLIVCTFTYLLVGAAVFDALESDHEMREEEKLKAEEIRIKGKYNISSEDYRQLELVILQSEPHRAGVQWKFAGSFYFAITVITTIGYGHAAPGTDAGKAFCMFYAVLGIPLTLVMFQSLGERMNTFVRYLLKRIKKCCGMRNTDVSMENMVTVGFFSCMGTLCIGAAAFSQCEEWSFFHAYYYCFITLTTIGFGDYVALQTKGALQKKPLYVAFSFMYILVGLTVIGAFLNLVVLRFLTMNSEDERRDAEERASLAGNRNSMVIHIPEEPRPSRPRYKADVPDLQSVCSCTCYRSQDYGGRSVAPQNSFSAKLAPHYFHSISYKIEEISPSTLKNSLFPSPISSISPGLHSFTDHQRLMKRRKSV
# hERG rescue – hERG rescue from dofetilide block, primary screen, cell-based, CHO-hERG, FluxOR thallium flux, dofetilide IC70. Voltage-gated inwardly rectifying potassium channel KCNH2 (Homo sapiens), Q12809. dofetilide IC70 present. activation (rescue from dofetilide block), less the hit threshold, % at 10 µM. 0.51% of 310,000 active. AID 1511, 2009;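 active means activation above the mean of controls blocked by dofetilide plus 5 SD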;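 further: thallium influx through hERG after potassium depolarization seen as dye fluorescence rise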
# KCNQ1 inh – inhibitors of human KCNQ1 channel, primary screen, cell-based, thallium flux, high-throughput. 1.3% of 310,000 active. CHO-K1 KCNQ1, FluxOR thallium flux fluorescence; hits give high values. B-score at 10 µM. AID 2642, 2010. Potassium voltage-gated channel subfamily KQT member 1 (Homo sapiens), P51787;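 active means compounds whose thallium flux B-score, printed positive for inhibition, exceeds three library SD while starting fluorescence stays within three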;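 further: channel opened by potassium depolarization with thallium stimulus after 20 min compound exposure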
# KCNQ1 act – potentiators or activators of KCNQ1 channel, primary screen, cell-based, thallium flux, high-throughput | Potassium voltage-gated channel subfamily KQT member 1 (Homo sapiens), P51787 | CHO-K1 KCNQ1, thallium flux FluxOR fluorescence; hits give high values | B-score at 10 µM | 0.35% of 310,000 active;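 active means fluorescence ratio B-score, a plate-corrected score, at least three library SD, with initial intensity B-score within 5 SD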
#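 Doses: Single concentration per compound, DMSO matched to controls | Test system: KCNQ1-transfected CHO-K1 cells | Timing: 90 min dye loading and 20 min compound exposure, both at room temperature | Measured by: Kinetic FluxOR thallium fluorescence, 10-s 1-Hz baseline, 110-s post-stimulus read | Medium: Assay buffer with matched DMSO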
# KCNK3 inh – human KCNK3 channel inhibitors, primary screen, CHO cells, FluxOR thallium flux, B-score. B-score at 10 µM. Potassium channel subfamily K member 3 (Homo sapiens), O14649. FluxOR fluorescence; hits give low values. 0.84% of 340,000 active;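 active means B-score under library mean minus 4 SD, starting fluorescence ratio at most library mean plus 5 SD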;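 further: more negative B-score means stronger inhibition of thallium flux through KCNK3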
# hERG inh – hERG channel inhibition, counter-screen for Kir2.1 inhibitor project, cell-based, thallium flux; shares compounds with Kir21 inh; hERG-expressing cells; inhibition, % at 10 µM; 20% of 320 active; AID 2236, 2010;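 further: host cells are CHO cells stably expressing hERG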
# KCNK9 inh-2 – KCNK9 channel inhibition, selectivity assay for Kir2.1 inhibitor project, cell-based; shares compounds with Kir21 inh; KCNK9-expressing cells, ion flux inhibition; inhibition, % at 10 µM; 5% of 320 active; AID 2329, 2010
# Kir2-1 patch inh – mouse Kir2.1 channel blockers, Kir2.1 inhibitor project, cell-based, secondary, automated electrophysiology; inhibition, % at 25 µM; Kir2.1 cells, automated patch-clamp current inhibition; 71% of 320 active; shares compounds with Kir21 inh; AID 463252, 2010
# Numbers stand for hits; n = inactive; x = not tested or not shown. A selection: hits, their analogues and other compounds. The true share with any hit is near 3.7%. Unless noted, how the calls were made is not given here.
SMILES,Kir21 inh,KCNK9 inh-1,hERG rescue,KCNQ1 inh,KCNQ1 act,KCNK3 inh,hERG inh,KCNK9 inh-2,Kir2-1 patch inh
Cc1ccc(CSc2nnc(CCNC(=O)OC(C)(C)C)o2)cc1,-10.9,n,n,n,n,n,n,n,59.7%
Cc1cc(C)nc(N2CCCC(C(=O)NCc3ccccc3)C2)n1 (stereo not drawn),n,n,5.2,n,n,n,x,x,x
Cc1ccccc1Cn1c(=N)n(CC(O)c2ccco2)c2ccccc21 (stereo not drawn),-5.9,n,n,n,n,n,50%,n,n
CCCCCCCn1c(=N)n(CC(O)c2ccco2)c2ccccc21 (stereo not drawn),-5.9,n,n,n,n,n,70%,n,n
C/C=C/c1ccc(OCCCCOc2ccccc2C(C)=O)c(OC)c1,n,n,n,n,n,n,x,x,x
C/C=C/c1ccc(OCCCCN(C)Cc2ccccc2)c(OC)c1,-9.87,n,n,n,n,n,62.0%,n,45.7%
C=C(C)C1CC=C(C)/C(=N/NC(=O)C2CC2c2ccccc2)C1 (stereo not drawn),n,n,n,n,n,n,x,x,x
CSc1ccc(CN2CCC(CO)(CCOc3ccccc3)CC2)cc1,-5.8,n,n,n,n,n,73%,n,7.3%
COc1ccc(CCNC2CCc3ccccc3C2)cc1 (stereo not drawn),-8.58,n,n,n,n,n,n,n,36.7%
O=C1NC(Cc2ccccc2)C(=O)N1CC(=O)N1CCCc2ccccc21 (stereo not drawn),n,n,n,n,n,n,x,x,x
CCOc1nc(C)cc(C)c1S(=O)(=O)c1ccc(Cl)cc1,-6.4,n,n,n,n,n,n,n,n
COc1cc(CNCc2ccc(Br)cc2)cc(OC)c1,-7.5,n,n,n,n,n,n,n,72%
O=C(O)c1c(C(=O)O)c(-c2ccc(F)cc2)n2c1CCC2,n,n,n,n,n,n,x,x,x
COc1ccc(C)cc1NC(=O)C(OC(=O)CNC(=O)c1cccc(F)c1)c1ccccc1 (stereo not drawn),n,n,n,n,n,n,x,x,x
COc1ccc(CNCC(O)COc2ccc(C)cc2[N+](=O)[O-])cc1 (stereo not drawn),-8.7,n,n,n,n,n,n,n,61.4%
Cc1ccc(Nc2nc3ccccc3n3cnnc23)cc1Cl,n,n,n,n,n,n,x,x,x
O=C(NCCc1nc2ccccc2[nH]1)C1CCC(=O)N(CCc2cccc(F)c2)C1 (stereo not drawn),n,n,n,n,n,n,x,x,x
CCN(CC)S(=O)(=O)c1ccc(NC(=O)COC(=O)CNC(=O)C2CCCCC2)cc1,x,x,x,x,x,n,x,x,x
COc1ccc(F)cc1S(=O)(=O)N1CC(C)CC(C)C1 (stereo not drawn),-6.23,n,n,n,n,n,n,n,36.9%
CCn1c(SCCN2CCCCC2)nc2c1c(=O)n(C)c(=O)n2C,x,x,x,x,x,n,x,x,x
CC1CCN(C(=O)c2[nH]cnc2C(=O)N[C@@H](C)C(=O)OCc2ccccc2)CC1,n,n,n,n,n,n,x,x,x
C[C@H](O)[C@@H]1C(=O)N2CCc3ccc(N4CCN(C)CC4)cc3[C@@H]2C[C@@H]1N(C)C(=O)c1ccc(C#N)cc1,x,x,x,x,x,n,x,x,x
Cc1ccc(C)c(OCCCNCc2ccccc2)c1,-9.4,n,n,n,n,n,n,n,74%
NC(=O)c1ccc(C2SCC(=O)N2CCc2ccccc2)cc1 (stereo not drawn),x,x,x,x,x,n,x,x,x
